Where a SMILES comes first, the peptide text is derived from it. [ ]: non-standard residue; d: D form. Phe(4-CN) = N#Cc1ccc(C[C@H](N)C(=O)O)cc1
Experiments:
[1] = value belongs to the α-helical peptide, not the tripeptide; cited from earlier work
[2] = melittin, Gly residue at the N-terminus; cited from earlier work
[3] = pH titration via PheCN fluorescence to determine N-terminal pKa; assay type: physicochemical; conditions: 20 μM peptide, pH 2-12, 25 °C, excitation 275 nm
Outline: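 Peptides were HPLC-purified and mass-verified, and concentration was set optically from absorbance at 280 nm (ε 850 M−1 cm−1). Each pH was made by mixing peptide stocks in 25 mM H3PO4 and 25 mM NaOH, then read on a pH meter. Spectra were taken in a 1 cm cuvette at 1 nm resolution, 1 s/nm, with buffer background subtracted. Peak intensity was fitted to a two-state equation with linear acidic and basic baselines to give pKa (±0.1).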

## N#Cc1ccc(C[C@H](NC(=O)CN)C(=O)NCC(N)=O)cc1 [G, reference compound] (H-Gly-[Phe(4-CN)]-Gly-NH2)
[1]
  N-terminal pKa value (pKaH) of an α-helical peptide with X at the N-terminus: 8.51

## CSCC[C@H](N)C(=O)N[C@@H](Cc1ccc(C#N)cc1)C(=O)NCC(N)=O [M, reference compound] (H-Met-[Phe(4-CN)]-Gly-NH2)
[1]
  N-terminal pKa value (pKaH) of an α-helical peptide with X at the N-terminus: 7.83

## N#Cc1ccc(C[C@H](NC(=O)[C@@H](N)CC(=O)O)C(=O)NCC(N)=O)cc1 [D] (H-Asp-[Phe(4-CN)]-Gly-NH2)
[1]
  N-terminal pKa value (pKaH) of an α-helical peptide with X at the N-terminus: 8.25

## CC(C)[C@H](N)C(=O)N[C@@H](Cc1ccc(C#N)cc1)C(=O)NCC(N)=O [V] (H-Val-[Phe(4-CN)]-Gly-NH2)
[1]
  N-terminal pKa value (pKaH) of an α-helical peptide with X at the N-terminus: 8.14

## melittin
[2]
  N-terminal pKa of the amino group: 7.85

## N#Cc1ccc(C[C@H](NC(=O)[C@@H](N)CO)C(=O)NCC(N)=O)cc1 [S] (H-Ser-[Phe(4-CN)]-Gly-NH2)
[1]
  N-terminal pKa value (pKaH) of an α-helical peptide with X at the N-terminus: 7.63

## N#Cc1ccc(C[C@H](NC(=O)[C@@H](N)CC(N)=O)C(=O)NCC(N)=O)cc1 [N] (H-Asn-[Phe(4-CN)]-Gly-NH2)
[1]
  N-terminal pKa value (pKaH) of an α-helical peptide with X at the N-terminus: 7.07

## C[C@H](N)C(=O)N[C@@H](Cc1ccc(C#N)cc1)C(=O)NCC(N)=O [A, reference compound] (H-Ala-[Phe(4-CN)]-Gly-NH2)
[1]
  N-terminal pKa value (pKaH) of an α-helical peptide with X at the N-terminus: 8.35

## N#Cc1ccc(C[C@H](NC(=O)[C@@H](N)CCCCN)C(=O)NCC(N)=O)cc1 [K] (H-Lys-[Phe(4-CN)]-Gly-NH2)
[1]
  N-terminal pKa value (pKaH) of an α-helical peptide with X at the N-terminus: 8.12

## N#Cc1ccc(C[C@H](NC(=O)[C@@H]2CCCN2)C(=O)NCC(N)=O)cc1 [P] (H-Pro-[Phe(4-CN)]-Gly-NH2)
[1]
  N-terminal pKa value (pKaH) of an α-helical peptide with X at the N-terminus: 8.85

## CC(=O)NCC(=O)N[C@@H](Cc1ccc(C#N)cc1)C(=O)NCC(N)=O [*GFCNG] (Ac-Gly-[Phe(4-CN)]-Gly-NH2)
[3]
  pH dependence of PheCN fluorescence intensity (acid-base titration transition): does not show such a transition
